Assay results as given in publication PMC11492202 (RSC Advances, 2024).

How the values were obtained:
Bacillus subtilis = assay: Antibacterial disc diffusion assay; format: cell-based; conditions: 37 °C, 24 hours
Method in brief: (§1)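 Organisms grown overnight in nutrient broth, adjusted to 0.5 McFarland turbidity and spread evenly on Mueller-Hinton agar with sterile cotton brushes. Sterile 4 mm paper discs were impregnated with test compound and placed on the inoculated plates. Rifampin served as the positive control and DMSO as the negative control. Plates were incubated at 37 °C for 24 h, and inhibition zones were measured in mm.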

α-amylase = assay: In vitro α-amylase inhibition assay; format: biochemical; conditions: read-out: α-Amylase inhibition IC50 ± SEM; starch substrate, pH 6.9
Escherichia coli = assay: Antibacterial disc diffusion assay; format: cell-based; conditions: 37 °C, 24 hours
Method in brief: as §1

Proteinase K = Proteinase K (Parengyodontium album, UniProt P06873); assay: In vitro proteinase K inhibition assay; format: biochemical, Tritirachium album Limber
Sequence of Proteinase K (P06873 106-384): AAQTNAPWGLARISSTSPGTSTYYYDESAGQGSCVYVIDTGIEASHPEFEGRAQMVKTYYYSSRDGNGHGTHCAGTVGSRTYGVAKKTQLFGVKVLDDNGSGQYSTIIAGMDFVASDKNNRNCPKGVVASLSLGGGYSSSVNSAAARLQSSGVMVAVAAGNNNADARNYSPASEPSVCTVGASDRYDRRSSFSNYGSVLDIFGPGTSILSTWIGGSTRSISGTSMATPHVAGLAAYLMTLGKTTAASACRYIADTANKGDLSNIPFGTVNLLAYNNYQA

Compound | IC50 (α-amylase) | IC50 (Proteinase K) | Antibacterial zone of inhibition (Bacillus subtilis) | Antibacterial zone of inhibition (Escherichia coli)
O=C(NC(=S)Nc1nc(-c2ccccc2)cc(-c2ccc(Br)cc2)n1)c1ccccc1 [6a, N-((4-(4-Bromophenyl)-6-phenylpyrimidin-2-yl)carbamothioyl) benzamide] | 1676 ± 14 nM | – | 8 mm | 7 mm
COc1ccc(C(=O)NC(=S)Nc2nc(-c3ccccc3)cc(-c3ccc(Cl)cc3)n2)cc1OC [6b, N-((4-(4-Chlorophenyl)-6-phenylpyrimidin-2-yl)carbamothioyl)-3,4-dimethoxybenzamide] | 1612 ± 4 nM | 1810 ± 86 nM | 9 mm | 6 mm
O=C(NC(=S)Nc1nc(-c2ccccc2)cc(-c2ccc(F)cc2)n1)c1ccccc1 [6e, N-((4-(4-Fluorophenyl)-6-phenylpyrimidin-2-yl)carbamothioyl)benzamide] | 1662 ± 10 nM | – | 7 mm | 6 mm
Cc1ccccc1C(=O)NC(=S)Nc1nc(-c2ccccc2)cc(-c2ccc(Cl)cc2)n1 [6f, N-((4-(4-Chlorophenyl)-6-phenylpyrimidin-2-yl)carbamothioyl)-2 methylbenzamide] | 1664 ± 10 nM | 1790 ± 80 nM | 6 mm | 7 mm
O=C(NC(=S)Nc1nc(-c2ccccc2)cc(-c2ccc(Cl)cc2)n1)c1cccc2ccccc12 [6h, N-((4-(4-Chlorophenyl)-6-phenylpyrimidin-2-yl)carbamothioyl)-1-naphthamide] | 1601 ± 8 nM | – | 8 mm | 6 mm
CO[C@H]1/C=C/O[C@@]2(C)Oc3c(C)c(O)c4c(O)c(c(/C=N/N5CCN(C)CC5)c(O)c4c3C2=O)NC(=O)/C(C)=C\C=C\[C@H](C)[C@H](O)[C@@H](C)[C@@H](O)[C@@H](C)[C@H](OC(C)=O)[C@@H]1C [Rifampin, reference compound] | – | – | 26 mm | 17 mm

Second part, led by results:

IC50 (α-amylase) | IC50 (Proteinase K) | Compound | Antibacterial zone of inhibition (Bacillus subtilis) | Antibacterial zone of inhibition (Escherichia coli)
1550 ± 24 nM | 1830 ± 62 nM | Cc1ccc(-c2cc(-c3ccccc3)nc(NC(=S)NC(=O)c3ccccc3)n2)cc1 [6c, N-((4-Phenyl-6-(p-tolyl)pyrimidin-2-yl)carbamothioyl)benzamide] | 8 mm | 7 mm
1550 ± 23 nM | – | Cc1ccc(-c2cc(-c3ccc(F)cc3)nc(NC(=S)NC(=O)c3ccccc3)n2)cc1 [6d, N-((4-(4-Fluorophenyl)-6-(p-tolyl)pyrimidin-2-yl)carbamothioyl)benzamide] | 9 mm | 8 mm
1520 ± 34 nM | – | O=C(NC(=S)Nc1nc(-c2ccccc2)cc(-c2ccc(Cl)cc2)n1)C1CCCCC1 [6i, N-((4-(4-Chlorophenyl)-6-phenylpyrimidin-2-yl)carbamothioyl) cyclohexane carboxamide] | 11 mm | 7 mm
1480 ± 51 nM | – | Cc1ccc(C(=O)NC(=S)Nc2nc(-c3ccccc3)cc(-c3ccc(Cl)cc3)n2)cc1 [6j, N-((4-(4-Chlorophenyl)-6-phenylpyrimidin-2-yl)carbamothioyl)-4-methylbenzamide] | 7 mm | 6 mm
